Assay results reported in ChEMBL document CHEMBL5724801, “EUbOPEN Chemogenomics Library - Multiplex” (2024).
Where “and” joins values, the source holds several entries; their conditions need not be identical. Equal entries are not always repeated.

System: U2OS
Assay: Multiplex assay against U2OS
Type: toxicity, cell-based
Details: human
Summary of the method: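 Tubulin, mitochondrial-mass and membrane-permeability phenotypes are per cents of healthy-nucleus cells. Cells were gated by CellPathfinder machine learning into Hoechst high-intensity objects or normal cells, normal cells into healthy, pyknosed or fragmented nuclei, and pyknosed cells into mitotic or apoptotic. Before that, live cells stained at seeding with Hoechst33342, BioTracker Green Microtubule Cytoskeleton Dye, MitoTracker Red and Annexin V Alexa Fluor 680 were imaged on a CQ1 microscope at 37°C and 5% CO2 after compound addition.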

[1] = 12 h, 1 µM, compound concentration 1 uM
[2] = 12 h, 10 µM, compound concentration 10 uM
[3] = 24 h, 1 µM, compound concentration 1 uM
[4] = 24 h, 10 µM, compound concentration 10 uM
[5] = 48 h, 1 µM, compound concentration 1 uM
[6] = 48 h, 10 µM, compound concentration 10 uM

## Nc1nccc(-c2ccn3c(N)nccc23)n1
[1]
  Population Apoptotic (%): 36.59% and 39.13%
  Population Fragmented Nuclei (%): 1.59% and 3.62%
  Population Healthy Nuclei (%): 89.07% and 79.71%
  Population Hoechst High Intensity Objects (%): 0%
  Population Membrane Permeable-Phenotype (%): 0.51% and 5.45%
  Population Mitochondria Different-Phenotype (%): 0.26% and 7.27%
  Population Mitotic Cells (%): 63.41% and 60.87%
  Population Normal (%): 100%
  Population Pyknosed Nuclei (%): 9.34% and 16.67%
  Population Tubulin-Different-Phenotype (%): 1.28% and 0.91%
[2]
  Population Apoptotic (%): 37.93% and 47.62%
  Population Fragmented Nuclei (%): 1.07% and 2.9%
  Population Healthy Nuclei (%): 91.15% and 81.88%
  Population Hoechst High Intensity Objects (%): 0%
  Population Membrane Permeable-Phenotype (%): 0.88% and 1.77%
  Population Mitochondria Different-Phenotype (%): 0.59% and 8.85%
  Population Mitotic Cells (%): 62.07% and 52.38%
  Population Normal (%): 100%
  Population Pyknosed Nuclei (%): 7.77% and 15.22%
  Population Tubulin-Different-Phenotype (%): 1.47% and 0%
  Total Cell Count: 373 and 138
[3]
  Population Apoptotic (%): 48.28% and 64.29%
  Population Fragmented Nuclei (%): 1.88% and 4%
  Population Healthy Nuclei (%): 88.23% and 88%
  Population Hoechst High Intensity Objects (%): 0%
  Population Membrane Permeable-Phenotype (%): 0% and 3.25%
  Population Mitochondria Different-Phenotype (%): 0.39% and 5.19%
  Population Mitotic Cells (%): 51.72% and 35.71%
  Population Normal (%): 100%
  Population Pyknosed Nuclei (%): 9.9% and 8%
  Population Tubulin-Different-Phenotype (%): 1.16% and 0.65%
[4]
  Population Apoptotic (%): 40.48% and 37.04%
  Population Fragmented Nuclei (%): 3.09% and 2.73%
  Population Healthy Nuclei (%): 88.8% and 82.51%
  Population Hoechst High Intensity Objects (%): 0%
  Population Membrane Permeable-Phenotype (%): 0.22% and 0.66%
  Population Mitochondria Different-Phenotype (%): 0.22% and 2.65%
  Population Mitotic Cells (%): 59.52% and 62.96%
  Population Normal (%): 100%
  Population Pyknosed Nuclei (%): 8.11% and 14.75%
  Population Tubulin-Different-Phenotype (%): 1.09% and 0%
  Total Cell Count: 518 and 183
[5]
  Population Apoptotic (%): 45.74% and 43.75%
  Population Fragmented Nuclei (%): 1.77% and 2.26%
  Population Healthy Nuclei (%): 88.99% and 85.66%
  Population Hoechst High Intensity Objects (%): 0%
  Population Membrane Permeable-Phenotype (%): 1.33% and 2.64%
  Population Mitochondria Different-Phenotype (%): 0.11% and 5.73%
  Population Mitotic Cells (%): 54.26% and 56.25%
  Population Normal (%): 100%
  Population Pyknosed Nuclei (%): 9.24% and 12.08%
  Population Tubulin-Different-Phenotype (%): 1.44% and 1.32%
[6]
  Population Apoptotic (%): 43.48% and 40%
  Population Fragmented Nuclei (%): 3.29% and 3.46%
  Population Healthy Nuclei (%): 87.54% and 84.43%
  Population Hoechst High Intensity Objects (%): 0% and 0.34%
  Population Membrane Permeable-Phenotype (%): 0.91% and 2.05%
  Population Mitochondria Different-Phenotype (%): 0.23% and 2.87%
  Population Mitotic Cells (%): 56.52% and 60%
  Population Normal (%): 100% and 99.66%
  Population Pyknosed Nuclei (%): 9.17% and 12.11%
  Population Tubulin-Different-Phenotype (%): 1.03% and 2.46%

## NCCc1cn(S(=O)(=O)c2c(Cl)nc3sccn23)c2ccccc12.O=C(O)C(=O)O
[1]
  Population Apoptotic (%): 66% and 81%
  Population Fragmented Nuclei (%): 30% and 17%
  Population Healthy Nuclei (%): 58% and 72%
  Population Hoechst High Intensity Objects (%): 1%
  Population Membrane Permeable-Phenotype (%): 9% and 4%
  Population Mitochondria Different-Phenotype (%): 6% and 8%
  Population Mitotic Cells (%): 33% and 18%
  Population Normal (%): 98%
  Population Pyknosed Nuclei (%): 10% and 9%
  Population Tubulin-Different-Phenotype (%): 6%
  Total Cell Count: 280 and 116
[2]
  Population Apoptotic (%): 71% and 82%
  Population Fragmented Nuclei (%): 26% and 20%
  Population Healthy Nuclei (%): 42% and 53%
  Population Hoechst High Intensity Objects (%): 5% and 4%
  Population Membrane Permeable-Phenotype (%): 42% and 30%
  Population Mitochondria Different-Phenotype (%): 60% and 71%
  Population Mitotic Cells (%): 28% and 17%
  Population Normal (%): 94% and 95%
  Population Pyknosed Nuclei (%): 30% and 26%
  Population Tubulin-Different-Phenotype (%): 59% and 50%
  Total Cell Count: 221 and 115
[3]
  Population Apoptotic (%): 69% and 78%
  Population Fragmented Nuclei (%): 25% and 20%
  Population Healthy Nuclei (%): 66% and 70%
  Population Hoechst High Intensity Objects (%): 1%
  Population Membrane Permeable-Phenotype (%): 6% and 9%
  Population Mitochondria Different-Phenotype (%): 5% and 7%
  Population Mitotic Cells (%): 30% and 21%
  Population Normal (%): 98%
  Population Pyknosed Nuclei (%): 8% and 9%
  Population Tubulin-Different-Phenotype (%): 3% and 7%
  Total Cell Count: 326 and 151
[4]
  Population Apoptotic (%): 83% and 86%
  Population Fragmented Nuclei (%): 29% and 20%
  Population Healthy Nuclei (%): 38% and 46%
  Population Hoechst High Intensity Objects (%): 6% and 3%
  Population Membrane Permeable-Phenotype (%): 26%
  Population Mitochondria Different-Phenotype (%): 63% and 67%
  Population Mitotic Cells (%): 16% and 13%
  Population Normal (%): 93% and 96%
  Population Pyknosed Nuclei (%): 31% and 33%
  Population Tubulin-Different-Phenotype (%): 26% and 38%
  Total Cell Count: 240 and 116
[5]
  Population Apoptotic (%): 81% and 85%
  Population Fragmented Nuclei (%): 21%
  Population Healthy Nuclei (%): 70% and 66%
  Population Hoechst High Intensity Objects (%): 1% and 6%
  Population Membrane Permeable-Phenotype (%): 5% and 10%
  Population Mitochondria Different-Phenotype (%): 4% and 7%
  Population Mitotic Cells (%): 18% and 14%
  Population Normal (%): 98% and 93%
  Population Pyknosed Nuclei (%): 8% and 12%
  Population Tubulin-Different-Phenotype (%): 2% and 7%
  Total Cell Count: 454 and 182
[6]
  Population Apoptotic (%): 92%
  Population Fragmented Nuclei (%): 37% and 29%
  Population Healthy Nuclei (%): 27% and 34%
  Population Hoechst High Intensity Objects (%): 7%
  Population Membrane Permeable-Phenotype (%): 25% and 42%
  Population Mitochondria Different-Phenotype (%): 56% and 65%
  Population Mitotic Cells (%): 7%
  Population Normal (%): 92%
  Population Pyknosed Nuclei (%): 35%
  Population Tubulin-Different-Phenotype (%): 25% and 42%
  Total Cell Count: 241 and 127

## COC[C@@H](CC(C)C)NC1=N/C(=C\c2ccc3ncsc3c2)C(=O)N1C
[1]
  Population Apoptotic (%): 55.88% and 33.33%
  Population Fragmented Nuclei (%): 15.5% and 15.08%
  Population Healthy Nuclei (%): 77.48% and 78.21%
  Population Hoechst High Intensity Objects (%): 0.41% and 0%
  Population Membrane Permeable-Phenotype (%): 0.8% and 2.14%
  Population Mitochondria Different-Phenotype (%): 0.27% and 9.29%
  Population Mitotic Cells (%): 44.12% and 66.67%
  Population Normal (%): 99.59% and 100%
  Population Pyknosed Nuclei (%): 7.02% and 6.7%
  Population Tubulin-Different-Phenotype (%): 1.33% and 0%
  Total Cell Count: 486 and 179
[2]
  Population Apoptotic (%): 25% and 29.63%
  Population Fragmented Nuclei (%): 47.65% and 84.45%
  Population Hoechst High Intensity Objects (%): 29.32% and 10.96%
  Population Membrane Permeable-Phenotype (%): 4.62% and 2.68%
  Population Mitotic Cells (%): 75% and 70.37%
  Population Normal (%): 70.68% and 89.04%
  Population Pyknosed Nuclei (%): 3.24% and 3.02%
  Population Tubulin-Different-Phenotype (%): 20.13% and 12.5%
  Total Cell Count: 873 and 1004
[3]
  Population Apoptotic (%): 67.39% and 47.62%
  Population Fragmented Nuclei (%): 12.71% and 10%
  Population Healthy Nuclei (%): 79.7% and 80.87%
  Population Hoechst High Intensity Objects (%): 0%
  Population Membrane Permeable-Phenotype (%): 0.41% and 0%
  Population Mitochondria Different-Phenotype (%): 0.41% and 6.45%
  Population Mitotic Cells (%): 32.61% and 52.38%
  Population Normal (%): 100%
  Population Pyknosed Nuclei (%): 7.59% and 9.13%
  Population Tubulin-Different-Phenotype (%): 0.83% and 0%
  Total Cell Count: 606 and 230
[4]
  Population Fragmented Nuclei (%): 53.16% and 86.53%
  Population Hoechst High Intensity Objects (%): 30.44% and 12.75%
  Population Membrane Permeable-Phenotype (%): 2.98% and 2.22%
  Population Mitotic Cells (%): 91.67% and 75%
  Population Normal (%): 69.56% and 87.25%
  Population Pyknosed Nuclei (%): 4.34% and 3.2%
  Population Tubulin-Different-Phenotype (%): 20% and 8.89%
  Total Cell Count: 795 and 1004
[5]
  Population Apoptotic (%): 48.44% and 55.56%
  Population Fragmented Nuclei (%): 12.46% and 10.34%
  Population Healthy Nuclei (%): 81.16% and 82.49%
  Population Hoechst High Intensity Objects (%): 0.69% and 0.79%
  Population Membrane Permeable-Phenotype (%): 1.6% and 0.64%
  Population Mitochondria Different-Phenotype (%): 0% and 3.54%
  Population Mitotic Cells (%): 51.56% and 44.44%
  Population Normal (%): 99.31% and 99.21%
  Population Pyknosed Nuclei (%): 6.38% and 7.16%
  Population Tubulin-Different-Phenotype (%): 0.86% and 0%
  Total Cell Count: 1010 and 380
[6]
  Population Apoptotic (%): 42.86% and 52.83%
  Population Fragmented Nuclei (%): 86.99% and 92.61%
  Population Healthy Nuclei (%): 3.8% and 2.78%
  Population Hoechst High Intensity Objects (%): 32.94% and 15.32%
  Population Membrane Permeable-Phenotype (%): 3.85% and 3.12%
  Population Mitochondria Different-Phenotype (%): 0% and 3.12%
  Population Mitotic Cells (%): 57.14% and 47.17%
  Population Normal (%): 67.06% and 84.68%
  Population Pyknosed Nuclei (%): 9.21% and 4.61%
  Population Tubulin-Different-Phenotype (%): 3.85% and 6.25%
  Total Cell Count: 1020 and 1358
